High-throughput results (PubChem BioAssay)
Hits are enriched below; roughly 5.4% of the tested compounds scored in any of these assays.
Mdm2 MdmX PPI = inhibitors of human Mdm2/MdmX interaction. O15151+Q00987. SaOS-2 split-luciferase Mdm2/MdmX complementation, luminescence. inhibition, % at 8 µM. 330,000 tested, 3% active. AID 485346;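 active means inhibition of at least 50% at 8 µM in the primary screen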
Target sequence (O15151 whole entry, looked up): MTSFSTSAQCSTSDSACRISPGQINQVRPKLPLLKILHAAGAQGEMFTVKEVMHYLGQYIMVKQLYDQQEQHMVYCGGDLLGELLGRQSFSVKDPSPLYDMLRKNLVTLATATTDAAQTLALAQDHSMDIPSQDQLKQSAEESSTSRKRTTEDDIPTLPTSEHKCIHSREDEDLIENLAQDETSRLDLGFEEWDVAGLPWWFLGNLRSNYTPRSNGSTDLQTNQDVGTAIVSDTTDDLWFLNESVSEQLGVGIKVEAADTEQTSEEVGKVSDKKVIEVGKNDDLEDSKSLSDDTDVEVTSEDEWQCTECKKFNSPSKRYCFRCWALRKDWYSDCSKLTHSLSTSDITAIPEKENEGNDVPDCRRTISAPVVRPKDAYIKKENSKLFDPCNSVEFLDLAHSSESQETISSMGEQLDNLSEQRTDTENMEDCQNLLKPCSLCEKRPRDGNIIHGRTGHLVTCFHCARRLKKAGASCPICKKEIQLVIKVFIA
Target sequence (Q00987 whole entry, looked up): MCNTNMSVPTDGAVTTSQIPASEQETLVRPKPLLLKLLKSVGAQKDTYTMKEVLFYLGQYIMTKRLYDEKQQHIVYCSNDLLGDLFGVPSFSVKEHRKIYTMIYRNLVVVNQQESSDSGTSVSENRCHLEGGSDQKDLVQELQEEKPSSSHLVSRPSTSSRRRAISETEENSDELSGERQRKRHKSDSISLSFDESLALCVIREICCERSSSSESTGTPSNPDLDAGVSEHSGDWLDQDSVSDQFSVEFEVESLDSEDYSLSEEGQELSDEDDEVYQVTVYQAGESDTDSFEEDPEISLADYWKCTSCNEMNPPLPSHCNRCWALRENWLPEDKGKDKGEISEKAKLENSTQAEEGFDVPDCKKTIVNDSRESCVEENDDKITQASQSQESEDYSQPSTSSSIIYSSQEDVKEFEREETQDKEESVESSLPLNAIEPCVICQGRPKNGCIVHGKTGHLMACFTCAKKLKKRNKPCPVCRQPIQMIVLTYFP
SKKanGAS inh = SKKanGAS growth inhibition | 300,000 tested, 1.3% active | S. pyogenes SKKanGAS, kanamycin growth, BacTiter-Glo, 6 h | AID 1662 | inhibition, % at 7.5 µM;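 active means mean replicate score, as percent of positive control median, at least 50; inconclusive means mean below 50 but one replicate at or above 50; inactive means mean and every replicate below 50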;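 further: strain carries kanamycin resistance gene driven by streptokinase promoter and grows in 40 µg/ml kanamycin; loss of luminescence reflects streptokinase promoter inhibition or plain growth inhibition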
CSC inhib = blocks cancer stem cells. 300,000 tested, 1.1% active. cancer stem cell-like cells viability, luminescence. inhibition, % at 7.5 µM. AID 2717; in the data active means inhibition above about 75%; inconclusive means no clear call, values can overlap the other calls; tested in HMLE shEcad cells
aSyn 5UTR inh = MLPCN primary screen, SNCA 5' untranslated region; inhibition, % (tested at 7.5 µM); 300,000 tested, 0.82% active; alpha-synuclein 5'UTR reporter, inhibitor activity; AID 1813; in the data active means inhibition above about 60%; inconclusive means no clear call, values can overlap the other calls;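 further: H4 neuroglioblastoma cells stably carrying SNCA 5'UTR luciferase fusion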
T cruzi inh = blocks replication of Trypanosoma cruzi; AID 1885; T. cruzi beta-gal in NIH3T3, luminescence, 90 h; 300,000 tested, 1.4% active; inhibition, % (no concentration beside the values);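 active means mean inhibition across valid replicates above about 55%, limit read from the data; inconclusive means mean below that limit but half or more replicates reach it; inactive means mean below it, under half of replicates reach it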;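 further: signal also drops with host cell toxicity which is not excluded here; higher percent means less beta-gal luminescence so fewer parasites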
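Read-out: Parasite load inhibition, % | Test system: Mouse NIH/3T3 fibroblasts infected with β-gal-expressing T. cruzi Tulahuen C4 | Amount: 5,000 cells/well | Medium: DMEM, 2% fetal bovine serum | Signal: GalScreen β-gal luminescence, detergent lysis, 60 min | Timing: 3 h attach, ≥90 h co-culture | Also added: Tulahuen C4 trypomastigotes, 5000/well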
Mdm2-MdmX conf = confirmation of human Mdm2/MdmX interaction inhibitors | Mdm2-MdmX binding, luminescent assay | AID 489028 | inhibition, % at 8 µM | 10,000 tested, 55% active | shares compounds with Mdm2 MdmX PPI; in the data active means inhibition above about 40%
FLuc counter = inhibits full-length luciferase, flagging false Mdm2/MdmX hits | shares compounds with Mdm2 MdmX PPI | SaOS-2 full-length luciferase counterscreen, luminescence | inhibition, % at 8 µM | 6,200 tested, 77% active;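 active means mean inhibition at 8 µM reaching about 37%, which flags the compound as non-specific, limit read from the data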;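 further: p53-null SaOS-2 cells with luciferase driven by a doxycycline-inducible promoter; compound on cells about two nights before reading with doxycycline added after day one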
Numbers stand for hits; - = inactive; ? = inconclusive; . = not tested or not shown.

SMILES	Mdm2 MdmX PPI	SKKanGAS inh	CSC inhib	aSyn 5UTR inh	T cruzi inh	Mdm2-MdmX conf	FLuc counter
CCCCN(CC)CCCNC(=S)Nc1ccc2nc(N3CCN(C)CC3)cc(C)c2c1	56	-	-	-	-	-	.
CCn1c(=O)n(CC)c2cc(NC(=O)C(C)c3ccccc3)c(Br)cc21 (stereo not given)	-	-	.	-	-	.	.
COc1ccc(NC(=O)C2CCN(S(=O)(=O)c3cccc4nonc34)CC2)cc1	-	-	-	-	-	.	.
O=C(CCN1C(=O)/C(=C\C=C\c2ccccc2)SC1=S)Nc1cccc(C(=O)O)c1	-	-	-	-	-	.	.
COc1ccc(/C=N/NC(=O)c2[nH]c3ccc(Cl)cc3c2-c2ccccc2)c(C(=O)O)c1OC	-	-	-	-	-	.	.
CCC(C)[C@H]1CNCCN1CCc1cccc(F)c1 (stereo not given in full)	-	-	-	-	-	.	.
Cc1ccc(N(C)S(=O)(=O)c2ccc(-c3cc(C)no3)s2)cc1	54	-	-	-	-	55	59
CN(C)CCCNc1cc(C(C)(C)C)nc2c(-c3ccc(Cl)cc3)cnn12	98	75	107	108	-	72	51
Cc1ccc(Sc2nc(-c3ccccc3)nnc2C(F)(F)F)cc1	54.0	-	.	-	-	-	.
Cc1csc(Nc2nc(N)c(C(=O)Nc3cc(Cl)ccc3F)o2)n1	55	-	-	-	-	-	.
CCCCNc1c(-c2ccc(OC)c(SC3CCCCC3)c2)nc2ccc(C)cn12	98	.	.	.	.	46	-
Cc1cccc(C)c1NC(=O)CSc1nc(-c2ccco2)cc(C(F)(F)F)n1	-	-	-	-	-	.	.
C=CCN1C=CC=C/C1=C1\SC(=S)N(C)C1=O	-	-	-	-	-	.	.
O=c1c2ccccc2[nH]c(=S)n1CCCN1CCN(c2ccccc2F)CC1	66	-	-	-	-	-	81
O=C(CNc1ccccc1)N/N=C/c1ccc2c(c1)OCO2	-	-	-	-	-	.	.
CN(C)N1C(N)=C(C#N)C(c2cccc3ccccc23)C2=C1CC(c1ccccc1)CC2=O (stereo not given)	63.5	-	80.1	-	-	62.7	42.5
CN(C)CC/C=C1\c2ccccc2Sc2cc(F)c(Cl)cc21	65.5	-	-	-	-	-	78.1
COc1ccc(S(=O)(=O)N2CCCCC2)cc1NC(=O)c1ccc(N2CCCC2=O)cc1	-	.	.	.	.	.	.
Cc1c(C(=O)NC(=S)Nc2ccc(NC(=O)c3cccs3)cc2)oc2ccccc12	62.0	-	-	-	-	-	.
COc1ccc(N=C2C(=Nc3ccc(OC)cc3)N(c3ccc(OC)cc3)C(=S)N2C(=O)c2ccc(OC)cc2)cc1	-	-	-	-	-	.	.
CC(C)c1ccc(/C=C2\SC(=O)N(CC(=O)NC3C=CS(=O)(=O)C3)C2=O)cc1 (stereo not given)	77	-	-	-	-	40	40
CN(C)c1ccc(-c2c(-c3ccc4c(c3)OCO4)noc2-c2ccsc2)cn1	-	-	-	-	-	.	.
O=C(NC(=S)Nc1ccc(NC(=O)c2ccccc2)cc1)c1ccc(F)cc1	-	-	-	-	-	.	.
O=C(C[n+]1ccccc1)N/N=C/c1ccc(Br)cc1	-	.	.	.	.	.	.
CCOc1ccc(CCNC(=O)c2cc3c(s2)CS(=O)(=O)C3)cc1OCC	-	-	-	-	-	.	.
SMILES	Mdm2 MdmX PPI	SKKanGAS inh	CSC inhib	aSyn 5UTR inh	T cruzi inh	Mdm2-MdmX conf	FLuc counter
O=C(COc1ccc(Br)cc1CNCCc1ccccc1)NCc1ccccc1	56	-	-	-	-	-	.
NC1=NC[C@H](c2ccccc2)N1CCc1cc(C(F)(F)F)cc(C(F)(F)F)c1	80	-	-	-	-	68	57
Cc1cc(-c2nnc3n2N=C(c2ccccc2)CS3)n[nH]1	-	-	-	-	-	.	.
C/C(=N\NC(=S)Nc1ccc(F)cc1)c1ccc2c(c1)OCCO2	64.2	-	75.7	-	-	62.2	56.5
Cc1cccc(OCC(=O)Nc2cc(S(=O)(=O)N3CCCCC3)ccc2N2CCN(C)CC2)c1	-	-	-	-	-	.	.
Cc1ccc(N(Cc2cc(=O)[nH]c3ccccc23)C(=O)CCl)c(C)c1	100.3	-	-	-	-	100.2	53.9
Cc1ccc(NC(=O)COC(=O)C2CC2)c(Br)c1	-	-	-	-	-	.	.
Cc1ccc(S(=O)(=O)N2CCC(C(=O)NNC(=O)c3ccccc3O)CC2)cc1C	53.2	-	-	-	-	49.9	46.4
COc1cc(C2C(C#N)=C(N)Oc3cc(N)ccc32)cc(OC)c1OC (stereo not given)	88	.	.	.	.	66	68
Cc1ccc(-c2cc(C(=O)Nc3cc(C)on3)c3ccccc3n2)cc1	-	-	-	-	-	.	.
C[C@@H]1CC=C[C@H]2[C@H]1C(=O)N(Cc1ccccc1)[C@H]2c1ccoc1	-	-	-	-	-	.	.
O=C(NCc1cc2ccccc2[nH]1)C1CCC(=O)N(CCCN2CCCC2=O)C1 (stereo not given)	-	-	-	-	-	.	.
Cc1c(/C=N/Nc2nc3ccccc3[nH]2)c2ccccc2n1C	93	88	-	-	56	48	71
O=C(O)c1cccc(NC(=S)NC(NC(=O)c2cccc([N+](=O)[O-])c2)C(Cl)(Cl)Cl)c1 (stereo not given)	-	-	-	-	-	.	.
O=C(NCC(=O)N(c1ccc(F)cc1)C(C(=O)NC1CCCCC1)c1cccnc1)c1ccco1 (stereo not given)	-	-	-	-	-	.	.
COc1cc(/C=C/[N+](=O)[O-])ccc1OC(=O)c1cc2ccccc2oc1=O	50.8	-	-	-	-	-	.
CC(=C\c1ccccc1)/C=C1/SC(=O)N(CCCC(=O)Nc2ccc(C(=O)O)cc2)C1=O	-	-	-	-	-	.	.
CC(C)CCc1noc(CN2CCN(c3ccc(Cl)cn3)CC2)n1	-	-	-	-	-	.	.
COc1ccccc1NS(=O)(=O)c1cc(NC(=O)c2[nH]c(C)c(C(C)=O)c2C)ccc1N1CCOCC1	61	-	-	-	-	-	.
Cc1cc2oc(=O)cc(Cn3ncc(Cl)c(Cl)c3=O)c2cc1Cl	96.3	-	79.9	-	57.3	97.7	53.5
COc1ccc(NC(=O)CSc2nnc(-c3cccs3)n2N)c(OC)c1	-	-	-	-	-	.	.
Cc1cc(Nc2ccc([N+](=O)[O-])cc2)c2ccccc2n1	93	-	-	-	-	70	55
O=C(O)c1cccc(Nc2nc(-c3ccc([N+](=O)[O-])cc3)nc3ccccc23)c1	-	-	-	-	-	.	.
COc1ccc2[nH]c(=O)c3c(c2c1)OC(C)(C)C=C3	90	-	-	-	-	75	57
O=C1CCCN1c1ccc(S(=O)(=O)Nc2ccc3c(c2)OCCO3)cc1	68.1	-	-	-	-	68.9	61.0
COc1ccc(-c2cc(=O)n(-c3nc4ccccc4[nH]3)[nH]2)cc1	93	-	104	-	-	-	.
COc1cccc(CCN2CCC(CNS(=O)(=O)c3cc(-c4cc(C)no4)ccc3C)CC2)c1	55	-	-	-	-	50	67
CNC[C@@H](C)NC[C@@H](Cc1ccccc1)NCCc1ccccc1	69	-	-	-	-	-	.
O=c1sc2ccccc2c(=O)n1Cc1ccccc1F	-	-	-	-	-	.	.
